Where a name gives a salt, the structure may show the parent alone. Read-outs that look alike come from different tables or passages of the source. Marks after values point to notes of the source that are not given here.
Legend:
PDE11 = conditions: cited from earlier work
CYP2C9 = CYP2C9 (Homo sapiens, UniProt P11712); assay: Preliminary in vitro metabolism study, CYP2C9; format: in vitro ADME; conditions: preliminary previously unreported in vitro study
PDE6 = conditions: cited from earlier work
[1] = format: in vivo, human; conditions: for AUC0-24 / Cmax / T1/2 / Cmin,ss / Cmax,ss: geometric mean (CV%); for Tmax: median (range); for C24: mean (SD)
Summary of the method: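 Males took 30 or 60 mg oral test compound once daily for 5 days, fasted, 10 per group. Blood (5 mL) was drawn predose and 0.25–24 h postdose on days 1 and 5, and predose on days 3 and 4. Serum (3500 rpm, 10 min, 4 °C; stored –70 °C) was assayed for parent and M1, M5, M12 by LC-MS/MS MRM, linear 0.5–1000 ng/mL. Parameters came from noncompartmental analysis, reported as geometric mean (CV%), Tmax median (range), C24 mean (SD).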

CYP3A4 = CYP3A4 (Homo sapiens, UniProt P08684); assay: Preliminary in vitro metabolism study, CYP3A4; format: in vitro ADME; conditions: preliminary previously unreported in vitro study
PDE9 = conditions: cited from earlier work
healthy Chinese males = assay: Safety and tolerability; format: in vivo, human
Summary of the method: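 Healthy Chinese males aged 22–45 y with BMI 19.0–24.0 kg/m2, 10 per group. They took 30 or 60 mg oral test compound tablets once daily for 5 days after an overnight fast, with standardized diets. Monitoring covered physical and ophthalmologic exams, vital signs, 12-lead ECG and labs (hematology, chemistry, coagulation, urinalysis), with a day-8 follow-up. The investigator graded AEs for severity and drug relationship, coded in MedDRA 20.0.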

PDE3 = conditions: cited from earlier work
[2] = 30 mg oral once daily, day 1, serum, n=10
[3] = 30 mg oral once daily, day 5, serum, n=9
[4] = 60 mg oral once daily, day 1, serum, n=10
[5] = 60 mg oral once daily, day 5, serum, n=10
[6] = 30 mg once daily 5 days, n=10, probably or possibly related to the study drug
[7] = 60 mg once daily 5 days, n=10, probably or possibly related to the study drug
[8] = 5-day once-daily doses at 30 and 60 mg

CYP3A4, sequence (P08684 whole entry): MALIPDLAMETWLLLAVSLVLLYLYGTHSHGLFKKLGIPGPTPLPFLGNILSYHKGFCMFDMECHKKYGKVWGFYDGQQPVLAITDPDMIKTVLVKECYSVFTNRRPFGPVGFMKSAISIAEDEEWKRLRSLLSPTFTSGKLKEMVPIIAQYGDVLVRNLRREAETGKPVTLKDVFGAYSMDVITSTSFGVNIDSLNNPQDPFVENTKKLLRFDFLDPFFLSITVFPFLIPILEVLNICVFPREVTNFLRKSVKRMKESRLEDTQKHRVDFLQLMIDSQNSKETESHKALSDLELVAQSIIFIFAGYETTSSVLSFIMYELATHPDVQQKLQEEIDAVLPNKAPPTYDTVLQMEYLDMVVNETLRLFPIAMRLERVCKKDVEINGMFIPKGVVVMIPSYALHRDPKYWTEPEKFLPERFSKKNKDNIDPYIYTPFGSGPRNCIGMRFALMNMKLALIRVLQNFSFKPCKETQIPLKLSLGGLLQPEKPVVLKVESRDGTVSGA
CYP2C9, sequence (P11712 whole entry): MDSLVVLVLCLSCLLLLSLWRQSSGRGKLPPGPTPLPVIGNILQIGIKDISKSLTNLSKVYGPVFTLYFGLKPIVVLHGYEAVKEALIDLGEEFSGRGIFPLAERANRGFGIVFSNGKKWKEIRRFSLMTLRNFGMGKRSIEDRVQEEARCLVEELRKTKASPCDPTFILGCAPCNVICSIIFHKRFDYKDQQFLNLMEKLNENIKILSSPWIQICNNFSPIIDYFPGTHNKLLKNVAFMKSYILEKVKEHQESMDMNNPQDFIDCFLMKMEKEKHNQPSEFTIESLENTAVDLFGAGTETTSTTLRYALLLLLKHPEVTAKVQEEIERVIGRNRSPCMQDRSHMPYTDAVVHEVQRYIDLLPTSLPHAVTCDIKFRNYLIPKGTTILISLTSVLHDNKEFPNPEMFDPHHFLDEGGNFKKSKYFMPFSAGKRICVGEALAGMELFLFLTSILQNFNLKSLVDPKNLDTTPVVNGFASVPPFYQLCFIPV

CCCc1nn(C)c2c(=O)[nH]c(-c3cc(S(=O)(=O)N4C[C@@H](C)N[C@@H](C)C4)ccc3OCC)nc12 [Aildenafil, aildenafil citrate]
inhibition ratio relative to similar products (PDE11): 0.49 | involvement of CYP2C9 in the metabolism (CYP2C9): involvement | inhibition ratio relative to similar products (PDE6): 0.30 | AUC0-24 [1, 2]: 313.78 (45.3) h·ng/mL | Cmax [1, 2]: 81.03 (45.3) ng/mL | T1/2 [1, 2]: 2.75 (21.2) h | Tmax ([1]; 30 mg oral once daily, day 1, serum): 1.00 (0.50-2.00) h | C24 ([1]; 30 mg oral once daily, day 5, serum concentration at 24 hours): 0.92 (148.0)^b ng/mL | AUC0-24 [1, 3]: 346.23 (51.8)^b h·ng/mL | Cmin,ss [1, 3]: 1.05 (75.7)^b ng/mL | T1/2 [1, 3]: 3.61 (38.1)^b h | Cmax,ss ([1]; 30 mg oral once daily, day 5, serum, n=10): 84.61 (55.9) ng/mL | Tmax ([1]; 30 mg oral once daily, day 5, serum): 0.75 (0.25-2.00) h | C24 ([1]; 60 mg oral once daily, day 1, serum concentration at 24 hours): 1.71 (54.1) ng/mL | AUC0-24 [1, 4]: 963.18 (44.8) h·ng/mL | Cmax [1, 4]: 199.10 (37.8) ng/mL | T1/2 [1, 4]: 3.26 (19.7) h | Tmax ([1]; 60 mg oral once daily, day 1, serum): 1.00 (0.50-2.00) h | C24 ([1]; 60 mg oral once daily, day 5, serum concentration at 24 hours): 3.85 (66.8) ng/mL | AUC0-24 [1, 5]: 1683.67 (45.1) h·ng/mL | Cmax,ss [1, 5]: 319.71 (23.8) ng/mL | Cmin,ss [1, 5]: 3.61 (61.3) ng/mL | T1/2 [1, 5]: 3.38 (24.2) h | Tmax ([1]; 60 mg oral once daily, day 5, serum): 0.88 (0.50-3.00) h | amount in the blood at 24 hours relative to Cmax ([1]; after the first dose, 30 or 60 mg): less than 1/20 | involvement of CYP3A4 in the metabolism (CYP3A4): involvement | inhibition ratio relative to similar products (PDE9): 0.06 | Blood glucose: elevated: Cases, No. (healthy Chinese males; 30 mg once daily 5 days, n=10): 0 No. | Blood glucose: elevated: Participants, No. (%) (healthy Chinese males; 30 mg once daily 5 days, n=10): 0 (0) No. (%) | Fatigue: Cases, No. (healthy Chinese males; 30 mg once daily 5 days, n=10): 0 No. | Fatigue: Participants, No. (%) (healthy Chinese males; 30 mg once daily 5 days, n=10): 0 (0) No. (%) | Head discomfort: Cases, No. (healthy Chinese males; 30 mg once daily 5 days, n=10): 0 No. | Head discomfort: Participants, No. (%) (healthy Chinese males; 30 mg once daily 5 days, n=10): 0 (0) No. (%) | Lymphocyte count: decreased: Cases, No. (healthy Chinese males; 30 mg once daily 5 days, n=10): 0 No. | Lymphocyte count: decreased: Participants, No. (%) (healthy Chinese males; 30 mg once daily 5 days, n=10): 0 (0) No. (%) | Lymphocyte percentage: decreased: Cases, No. (healthy Chinese males; 30 mg once daily 5 days, n=10): 0 No. | Lymphocyte percentage: decreased: Participants, No. (%) (healthy Chinese males; 30 mg once daily 5 days, n=10): 0 (0) No. (%) | Myalgia: Cases, No. (healthy Chinese males; 30 mg once daily 5 days, n=10): 0 No. | Myalgia: Participants, No. (%) (healthy Chinese males; 30 mg once daily 5 days, n=10): 0 (0) No. (%) | Chest discomfort: Cases, No. (healthy Chinese males; [6]): 1^a No. | Chest discomfort: Participants, No. (%) (healthy Chinese males; [6]): 1 (10.0)^a No. (%) | Vomiting: Cases, No. (healthy Chinese males; [6]): 1^a No. | Vomiting: Participants, No. (%) (healthy Chinese males; [6]): 1 (10.0)^a No. (%) | Chest discomfort: Cases, No. (healthy Chinese males; 60 mg once daily 5 days, n=10): 0 No. | Chest discomfort: Participants, No. (%) (healthy Chinese males; 60 mg once daily 5 days, n=10): 0 (0) No. (%) | Influenza-like illness: Cases, No. (healthy Chinese males; 60 mg once daily 5 days, n=10): 1 No. | Influenza-like illness: Participants, No. (%) (healthy Chinese males; 60 mg once daily 5 days, n=10): 1 (10.0) No. (%) | Vomiting: Cases, No. (healthy Chinese males; 60 mg once daily 5 days, n=10): 0 No. | Vomiting: Participants, No. (%) (healthy Chinese males; 60 mg once daily 5 days, n=10): 0 (0) No. (%) | Blood glucose: elevated: Cases, No. (healthy Chinese males; [7]): 1^a No. | Blood glucose: elevated: Participants, No. (%) (healthy Chinese males; [7]): 1 (10.0)^a No. (%) | Fatigue: Cases, No. (healthy Chinese males; [7]): 2^a No. | Head discomfort: Cases, No. (healthy Chinese males; [7]): 1^a No. | Head discomfort: Participants, No. (%) (healthy Chinese males; [7]): 1 (10.0)^a No. (%) | Lymphocyte count: decreased: Cases, No. (healthy Chinese males; [7]): 1^a No. | Lymphocyte count: decreased: Participants, No. (%) (healthy Chinese males; [7]): 1 (10.0)^a No. (%) | Lymphocyte percentage: decreased: Cases, No. (healthy Chinese males; [7]): 1^a No. | Lymphocyte percentage: decreased: Participants, No. (%) (healthy Chinese males; [7]): 1 (10.0)^a No. (%) | fatalities or serious AEs (healthy Chinese males; [8]): no fatalities or serious AEs | impact on heart rate, blood pressure, or visual function (healthy Chinese males; [8]): no clinically significant impact | severity of observed AEs (healthy Chinese males; [8]): mild to moderate | instances of AEs assessed by the investigator to be linked to the study drug (healthy Chinese males; both dose groups, 20 participants): 26 | creatine kinase compared with baseline (healthy Chinese males; day 4): failed to reveal any noteworthy deviations | inhibition ratio relative to similar products (PDE3): 0.75
